≈ marks a conversion by molar mass, not a printed value. Calls of active or inactive are those of the source. The calls are words filed in the database; no cut-off is given here. Where a SMILES comes first, the peptide text is derived from it. The star is where a group is joined. Boc = CC(C)(C)OC(=O)*
Assays:
[1] = test system: Vero; experiment: Cytotoxicity against African green monkey Vero cells assessed as reduction in cell viability incubated for 48 hrs by Neutral red assay; type: cell-based; settings: chlorocebus sabaeus
Summary of the method: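 VERO monkey kidney cells seeded at 25,000 cells/well and incubated 24 h to confluency. Peptide added, then a further 48 h incubation. Viability read by neutral red uptake.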

[2] = test system: Cell membrane; experiment: Induction of membrane permeabilization and disruption in Cryptococcus neoformans ATCC350 assessed as increase in green fluorescence intensity using FITC-labeled compound at MIC measured after 1 hr by confocal laser scanning microscopic analysis; type: subcellular
[3] = test system: Cryptococcus neoformans; experiment: Antifungal activity against Cryptococcus neoformans ATCC 90113 assessed as inhibition of fungal growth by CLSI method; type: functional, organism-based
[4] = test system: Aspergillus fumigatus; experiment: Antifungal activity against Aspergillus fumigatus ATCC 1022 assessed as inhibition of fungal growth by CLSI method; type: functional, organism-based
[5] = test system: Klebsiella pneumoniae; experiment: Antibacterial activity against Klebsiella pneumoniae ATCC BAA1705 assessed as inhibition of bacterial growth by CLSI method; type: functional, organism-based
[6] = Aggregation property of the compound in PBS assessed as particle size at pH 7.4 measured after 4 hrs by dynamic light scattering analysis (reference value: 802 nm); type: physicochemical; settings: buffer, pH 7.4, 4 h
[7] = Aggregation property of the compound in PBS assessed as polydispersity index at pH 7.4 by dynamic light scattering analysis (reference value: 0.383); type: physicochemical; settings: buffer
[8] = test system: Candida albicans; experiment: Antifungal activity against Candida albicans ATCC 10231 assessed as inhibition of fungal growth by CLSI method; type: functional, organism-based
[9] = test system: Escherichia coli; experiment: Antibacterial activity against Escherichia coli ATCC 35218 assessed as inhibition of bacterial growth by CLSI method; type: functional, organism-based
[10] = test system: Enterococcus; experiment: Antibacterial activity against vancomycin resistant Enterococcus ATCC MP-1 assessed as inhibition of bacterial growth by CLSI method; type: functional, organism-based
[11] = test system: Staphylococcus aureus; experiment: Antibacterial activity against methicillin-resistant Staphylococcus aureus ATCC 33591 assessed as inhibition of bacterial growth by CLSI method; type: functional, organism-based
[12] = test system: Pseudomonas aeruginosa; experiment: Antibacterial activity against Pseudomonas aeruginosa ATCC 27853 assessed as inhibition of bacterial growth by CLSI method; type: functional, organism-based
[13] = Aggregation property of the compound in PBS assessed as polydispersity index at pH 7.4 by dynamic light scattering analysis (reference value: 0.333); type: physicochemical; settings: buffer
[14] = test system: Lipid bilayer; experiment: Binding affinity to mammalian membrane mimic EPYC/cholesterol (10:1) small unilamellar vesicle assessed as Stern-Volmer quenching constant by tryptophan quenching analysis
[15] = test system: Cryptococcus neoformans; experiment: Potency index, ratio of Amphotericin B MIC to test compound MIC for antifungal activity against Cryptococcus neoformans ATCC 90113 assessed as inhibition of fungal growth by CLSI method; type: functional
[16] = test system: Cell membrane; experiment: Induction of pore formation in Cryptococcus neoformans ATCC350 assessed as membrane permeabilization by measuring release of intracellular material at MIC by scanning electron microscopy; type: subcellular
[17] = test system: Cryptococcus neoformans; experiment: Potency index, ratio of Amphotericin B IC50 to test compound IC50 for antifungal activity against Cryptococcus neoformans ATCC 90113 assessed as inhibition of fungal growth by CLSI method; type: functional
[18] = test system: Cryptococcus neoformans; experiment: Induction of DNA damage in Cryptococcus neoformans ATCC350 assessed as nuclear and chromatin fragmentation by measuring reduction in blue fluorescence intensity at MIC measured after 1 hr by DAPI staining based confocal laser scanning microscopic analysis; type: functional, organism-based
Summary of the method: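 Cells centrifuged, resuspended in PBS and stained with DAPI (3.01 µM, 10 min). Confocal imaging at Ex/Em 350/470 nm, with untreated cells as control.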

[19] = test system: Cell membrane; experiment: Disruption of Plasma membrane in Cryptococcus neoformans ATCC350 by HR-TEM analysis; type: cell membranes
[20] = test system: Lipid bilayer; experiment: Binding affinity to bacterial membrane mimic EPYC/EPYG (7:3) small unilamellar vesicle assessed as Stern-Volmer quenching constant by tryptophan quenching analysis
[21] = test system: Cell wall; experiment: Disruption of Cell wall in Cryptococcus neoformans ATCC350 by HR-TEM analysis; type: subcellular
[22] = test system: Cell membrane; experiment: Induction of membrane permeabilization in Cryptococcus neoformans ATCC350 assessed as increase in red fluorescence intensity at MIC measured after 1 hr by propidium iodide staining based confocal laser scanning microscopic analysis; type: subcellular
Summary of the method: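 Cells centrifuged, resuspended in PBS pH 7.4 and stained with propidium iodide. Confocal imaging at >560 nm, with untreated cells as control.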

[23] = Aggregation property of the compound in PBS assessed as particle size at pH 7.4 measured after 4 hrs by dynamic light scattering analysis (reference value: 2073 nm); type: physicochemical; settings: buffer, pH 7.4, 4 h
[24] = test system: Cryptococcus neoformans; experiment: Disruption of capsule in Cryptococcus neoformans ATCC350 by HR-TEM analysis

SMILES | Activity [1] [µg/mL] | IC50 [3] [mg/L] | Activity [4] | Activity [5] | Activity [8] | IC50 [9] [mg/L] | IC50 [10] [mg/L] | MIC [10] [mg/L] | MIC [3] [mg/L] | IC50 [11] [mg/L] | MIC [11] [mg/L] | IC50 [12] [mg/L] | also measured
COC(=O)[C@H](CCCNC(=N)N)NC(=O)[C@H](Cc1c[nH]c2ccccc12)NC(=O)[C@H](Cc1c[nH]cn1)NC(=O)OC(C)(C)C (Boc-His-Trp-Arg-OMe) | > 10 | > 20 | inactive | inactive | inactive | – | – | – | – | – | – | – | Activity [2]: inactive; Activity [6]: 108 nm; Activity [7]: 0.922
COC(=O)[C@H](CCCNC(=N)N)NC(=O)[C@H](Cc1c[nH]c2ccccc12)NC(=O)[C@@H](N)Cc1c[nH]c(-c2ccc(-c3ccccc3)cc2)n1.Cl.Cl | > 10 | 1.51 | inactive | inactive | inactive | > 20 | 13.2 | 20 | 2.5 | 7.81 | 10 | > 20 | –
CCCCc1ccc(-c2nc(C[C@H](NC(=O)OC(C)(C)C)C(=O)N[C@@H](Cc3c[nH]c4ccccc34)C(=O)N[C@@H](CCCNC(=N)N)C(=O)OC)c[nH]2)cc1 | > 10 | 1.99 (≈ 2.68 µM) | inactive | inactive | inactive | 17.9 (≈ 24 µM) | 7.82 (≈ 10.5 µM) | 20 (≈ 26.9 µM) | 2.5 (≈ 3.36 µM) | 9.29 (≈ 12.5 µM) | 10 (≈ 13.4 µM) | > 20 | MIC [9]: > 20 mg/L
Cl.Cl.N=C(N)NCCC[C@H](NC(=O)[C@H](Cc1c[nH]c2ccccc12)NC(=O)[C@@H](N)Cc1c[nH]c(-c2ccc(-c3ccccc3)cc2)n1)C(=O)NCc1ccccc1 | > 10 | 1.17 | inactive | inactive | inactive | > 20 | 8.33 | 20 | 5 | 4.44 | 5 | 18.7 | MIC [12]: > 20 mg/L
CCc1ccc(-c2nc(C[C@H](N)C(=O)N[C@@H](Cc3c[nH]c4ccccc34)C(=O)N[C@@H](CCCNC(=N)N)C(=O)NCc3ccccc3)c[nH]2)cc1.Cl.Cl | > 10 | 2.26 | inactive | inactive | inactive | > 20 | 13.5 | 20 | 10 | 18.4 | 20 | > 20 | –
CCCCc1ccc(-c2nc(C[C@H](N)C(=O)N[C@@H](Cc3c[nH]c4ccccc34)C(=O)N[C@@H](CCCNC(=N)N)C(=O)OC)c[nH]2)cc1.Cl.Cl | > 10 | 0.37 | inactive | inactive | inactive | 15.6 | 15.4 | 20 | 0.63 | 8.74 | 10 | > 20 | Activity [13]: 0.584; KSV [14]: 146; Activity [2]: Active; Ratio [15]: 2; MIC [9]: > 20 mg/L; Activity [16]: Active; Ratio IC50 [17]: 2; Activity [18]: Active; Activity [19]: Active; KSV [20]: 6.68; Activity [21]: Active; Activity [22]: Active; Activity [23]: 2792 nm; Activity [24]: Active
CCCCc1ccc(-c2nc(C[C@H](NC(=O)OC(C)(C)C)C(=O)N[C@@H](Cc3c[nH]c4ccccc34)C(=O)N[C@@H](CCCNC(=N)N)C(=O)NCc3ccccc3)c[nH]2)cc1 | > 10 | 1.98 (≈ 2.42 µM) | inactive | inactive | inactive | > 20 | 7.38 (≈ 9.01 µM) | 10 (≈ 12.2 µM) | 2.5 (≈ 3.05 µM) | 9.13 (≈ 11.1 µM) | 10 (≈ 12.2 µM) | > 20 | –
